Results: PMC10874764 (Chinese Herbal Medicines, 2023)
Like-named read-outs stand apart in the source and are kept apart here.

How the values were obtained:
[1] = format: in vivo, SD rats; conditions: male, SD, rat, plasma, po, 1.5 mL/200 g
[2] = Pharmacokinetics of five components in control; format: in vivo, SD rats; conditions: for AUC / AUC(0-t) / Cmax / MRT last / half-life / Tmax: male, SD, rat, plasma, po, 1.5 mL/200 g, n = 6; for AUC: AUC(0−i); for MRT last: MRT0−t
Outline: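 Male SD rats (8-week-old, 200–220 g), four groups (n = 6). Acute liver injury induced by intraperitoneal 50% CCl4 in olive oil at 3 mL/kg; controls received olive oil; fasted with water. After 12 h, single intragastric decoction at 1.5 mL/200 g. Tail-vein blood taken at 0–12 h into heparin. HPLC-MS/MS with internal standard; compartment-model fit for AUC, Cmax, Tmax, T1/2 and MRT.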

[3] = Stability of each chemical component in rat plasma; format: in vitro ADME
Outline: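 Blank rat plasma was spiked at 10, 100 and 500 ng/mL and held at room temperature for 24 h, at 4 °C for 14 d, or frozen at −20 °C for 15 d. Six samples per level were assayed by HPLC-MS/MS against 1,8-dihydroxyanthraquinone internal standard. Calibration ran 5–1 000 ng/mL, with analyte/IS ratio fitted by 1/x-weighted least squares.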

[4] = RhRR of control group, single oral 1.5 mL/200 g RhRR decoction
[5] = RhRR-EuS of control group, single oral 1.5 mL/200 g RhRR-EuS decoction
[6] = T1/2, RhRR-EuS of control group, single oral 1.5 mL/200 g RhRR-EuS decoction
[7] = 10 ng/mL, room temperature for 24 h
[8] = 100 ng/mL, room temperature for 24 h
[9] = 100 ng/mL, −20 °C free for 15 d
[10] = 500 ng/mL, room temperature for 24 h
[11] = 500 ng/mL, −20 °C free for 15 d

SMILES | Tmax [1] | AUC [2, 4] | AUC [2, 5] | AUC(0-t) [2, 4] | AUC(0-t) [2, 5] | Cmax [2, 4] | Cmax [2, 5] | MRT last [2, 4] | MRT last [2, 5] | half-life [2, 6] | Tmax [2, 4] | Stability S [3, 7] | Stability S ([3]; 10 ng/mL, −4 °C for 14 d) | Stability S ([3]; 10 ng/mL, −20 °C free for 15 d) | Stability S [3, 8] | Stability S ([3]; 100 ng/mL, −4 °C for 14 d) | Stability S [3, 9] | Stability S [3, 10] | Stability S ([3]; 500 ng/mL, −4 °C for 14 d) | Stability S [3, 11] | other results
Cc1cc(O)c2c(c1)C(=O)c1cc(O)cc(O)c1C2=O [Em, Emodin] |  | 94.1 ng·h/mL | 154 ng·h/mL | 67.7 ng·h/mL | 68.3 ng·h/mL | 11.2 ng/mL | 16.4 ng/mL | 9.3 h | 18.3 h | 11.4 h | 0.5 h | 104.60% | 105% | 98.50% | 110.40% | 108% | 108.40% | 99.60% | 89.90% | 106% | 
COc1cc(O)c2c(c1)C(=O)c1cc(C)cc(O)c1C2=O [Ph, Physcion] | 0.25 h | 414 ng·h/mL | 243 ng·h/mL | 136 ng·h/mL | 136 ng·h/mL | 54.4 ng/mL | 58.6 ng/mL | 37.3 h | 14.7 h | 10.9 h |  | 103% | 99.50% | 105% | 105% | 102% | 100.6% | 90.50% | 96.70% | 95.3% | Tmax [2, 5]: 0.25 h

More lines, main results first:

Tmax [1] | AUC [2, 4] | AUC [2, 5] | AUC(0-t) [2, 4] | AUC(0-t) [2, 5] | Cmax [2, 4] | Cmax [2, 5] | MRT last [2, 4] | MRT last [2, 5] | half-life [2, 6] | Tmax [2, 4] | Stability S [3, 7] | Stability S ([3]; 10 ng/mL, −4 °C for 14 d) | Stability S ([3]; 10 ng/mL, −20 °C free for 15 d) | Stability S [3, 8] | Stability S ([3]; 100 ng/mL, −4 °C for 14 d) | Stability S [3, 9] | Stability S [3, 10] | Stability S ([3]; 500 ng/mL, −4 °C for 14 d) | Stability S [3, 11] | SMILES | other results
2 h | 738 ng·h/mL | 489 ng·h/mL | 474 ng·h/mL | 443 ng·h/mL | 101 ng/mL | 124 ng/mL | 11.9 h | 5.78 h | 3.04 h | 2 h | 99.60% | 107% | 88.6% | 88.50% | 112% | 84.3% | 98.50% | 98.30% | 85.6% | O=C1c2cccc(O)c2C(=O)c2c(O)cc(CO)cc21 [Ae, Aloe emodin] | Tmax [2, 5]: 0.5 h
0.5 h | 712 ng·h/mL | 763 ng·h/mL | 662 ng·h/mL | 739 ng·h/mL | 164 ng/mL | 170 ng/mL | 5.33 h | 5.64 h | 1.31 h | 1 h | 114% | 99.70% | 105.40% | 105% | 103% | 102.30% | 90.40% | 96.30% | 99.50% | Cc1cc(O)c2c(c1)C(=O)c1cccc(O)c1C2=O [Ch, Chrysophanol] | half-life ([2]; T1/2, RhRR of control group, single oral 1.5 mL/200 g RhRR decoction): 3.64 h
8 h | 1670 ng·h/mL | 1720 ng·h/mL | 1440 ng·h/mL | 1600 ng·h/mL | 434 ng/mL | 455 ng/mL | 6.31 h | 5.44 h | 1.84 h |  | 106.20% | 95.90% | 109.40% | 112.30% | 94.60% | 95.30% | 89.40% | 85.40% | 100.40% | O=C(O)c1cc(O)c2c(c1)C(=O)c1cccc(O)c1C2=O [Rh, Rhein] | Bioavailability among the five components ([2]; all groups (control and model rats, oral RhRR or RhRR-EuS decoction)): highest
